From publication PMC11364517 (Neuron, 2024)

How the values were obtained:
GRABNE2m [1] = assay: Ligand selectivity of GRABNE2m expressed in HEK293T cells; format: cell-based; settings: for fluorescence response of GRABNE2m to the ligand: HEK293T cells, trace amines and NE metabolites in full doses (Fig. S2C, S2D)
GRABNE2h [2] = assay: Ligand selectivity of GRABNE2h expressed in HEK293T cells; format: cell-based; settings: for fluorescence response of GRABNE2h to the ligand: HEK293T cells, trace amines and NE metabolites in full doses (Fig. S2C, S2D)
GRABNE2m [3] = settings: read-out: apparent affinity values (EC50); n = 3
GRABNE2h [4] = settings: read-out: apparent affinity values (EC50); n = 3
[5] = test system: optogenetically evoked NE release in the LC; assay: Fiber photometry in the LC of freely moving TH-Cre mice during optogenetic; format: in vivo; settings: i.p. injection; GRABNE2m and GRABNE2h
Outline: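 Mice received hSyn-GRABNE2m or NE2h AAV plus Cre-dependent C1V1-YFP AAV (1 × 10¹³ genomic copies per ml) in the LC at 100 nl/min, 500 nl, under Avertin (500 mg/kg i.p.) or 1.5% isoflurane. LC fibres (105/125 μm) were implanted four weeks later. Photometry used a 473-nm laser, 25 μW at the fibre tip. Test compound was given i.p.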

| Compound | fluorescence response of GRABNE2m to the ligand (GRABNE2m [1]) | fluorescence response of GRABNE2h to the ligand (GRABNE2h [2]) | other results |
| --- | --- | --- | --- |
| COc1cc(C(O)CO)ccc1O (stereo not shown) [3-methoxy-4-hydroxyphenylglycol] | not respond | not respond |  |
| NCCc1ccc(O)c(O)c1 [DA, dopamine] |  |  | EC50 (GRABNE2m [3]): 20 µM; EC50 (GRABNE2h [4]): 9 µM |
| Fc1ccc(C(OCCN2CCN(CCCc3ccccc3)CC2)c2ccc(F)cc2)cc1 [GBR-12909] |  |  | effect on decay kinetics of the optogenetically evoked response [5]: no effect |
| NC[C@H](O)c1ccc(O)c(O)c1 [NE, norepinephrine] |  |  | EC50 (GRABNE2m [3]): 0.38 µM; EC50 (GRABNE2h [4]): 0.19 µM |
| CC(=O)OCC[N+](C)(C)C [acetylcholine] | do not respond | do not respond |  |
| Nc1ncnc2c1ncn2[C@@H]1O[C@H](CO)[C@@H](O)[C@H]1O [adenosine] | do not respond | do not respond |  |
| CCc1cc(Cl)c(OC)c(C(=O)NC[C@@H]2CCCN2CC)c1O [eticlopride] |  |  | effect on decay kinetics of the optogenetically evoked response [5]: no effect |
| N[C@@H](CCC(=O)O)C(=O)O [glutamate, L-Glutamic acid] | do not respond | do not respond |  |
| NCCc1c[nH]cn1 [histamine] | do not respond | do not respond |  |
| CC(C)NCC(O)c1ccc(O)c(O)c1 (stereo not shown) [isoprenaline] | do not respond | do not respond |  |
| COc1cc(C(O)CN)ccc1O (stereo not shown) [normetanephrine] | not respond | not respond |  |
| NCC(O)c1ccc(O)cc1 (stereo not shown) [octopamine] | not respond | not respond |  |
| NCCc1ccccc1 [phenethylamine] | not respond | not respond |  |
| NCCc1c[nH]c2ccc(O)cc12 [serotonin] | do not respond | do not respond |  |
| NCCc1ccc(O)cc1 [tyramine] | not respond | not respond |  |
| COc1cc(C(O)C(=O)O)ccc1O (stereo not shown) [vanillylmandelic acid] | not respond | not respond |  |
| COC(=O)[C@@H]1[C@H]2C[C@H]3c4[nH]c5ccccc5c4CCN3C[C@@H]2CC[C@@H]1O [yohimbine] |  |  | block of the NE-induced response of GRABNE2m (GRABNE2m [1]; HEK293T cells (Fig. S2D)): blocked; block of the NE-induced response of GRABNE2h (GRABNE2h [2]; HEK293T cells (Fig. S2D)): blocked |
| NCCCC(=O)O [γ-aminobutyric acid] | do not respond | do not respond |  |
